# Hits are enriched below; roughly 2.1% of the tested compounds scored in any of these assays.
# CAL PDZ FP-1 = human CAL PDZ-peptide interaction inhibition; purified CAL PDZ, TMR-peptide fluorescence polarization, 1 h; inhibition, % at 20 µM; 330,000 tested, 0.02% active; AID 504414;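 active = highest replicate inhibition of at least 40%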;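 also: plate controls were DMSO neutral control wells for no effect and unlabeled competitor peptide control wells for full effect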
#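 System: tagged CAL PDZ domain. Schedule: 1 h room-temperature incubation prior to read. Signal: fluorescence polarization (mP). Measure: percent inhibition from loss of millipolarization.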
# SR-BI HDL uptake = mouse SR-BI HDL lipid transfer inhibition | 320,000 tested, 0.96% active | ldlA[mSR-BI] CHO cells, DiI-HDL uptake fluorescence, 3 h | AID 488896 | inhibition, % at 12.5 µM | Q61009;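 active = mean replicate inhibition of at least 70% and a set share of replicates each scoring 70 or more; inconclusive = meets just one of the two criteria; inactive = fails both criteria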;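 also: 0% = median of neutral control wells and 100% = median of positive control wells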
# Target sequence (Q61009 whole entry, looked up): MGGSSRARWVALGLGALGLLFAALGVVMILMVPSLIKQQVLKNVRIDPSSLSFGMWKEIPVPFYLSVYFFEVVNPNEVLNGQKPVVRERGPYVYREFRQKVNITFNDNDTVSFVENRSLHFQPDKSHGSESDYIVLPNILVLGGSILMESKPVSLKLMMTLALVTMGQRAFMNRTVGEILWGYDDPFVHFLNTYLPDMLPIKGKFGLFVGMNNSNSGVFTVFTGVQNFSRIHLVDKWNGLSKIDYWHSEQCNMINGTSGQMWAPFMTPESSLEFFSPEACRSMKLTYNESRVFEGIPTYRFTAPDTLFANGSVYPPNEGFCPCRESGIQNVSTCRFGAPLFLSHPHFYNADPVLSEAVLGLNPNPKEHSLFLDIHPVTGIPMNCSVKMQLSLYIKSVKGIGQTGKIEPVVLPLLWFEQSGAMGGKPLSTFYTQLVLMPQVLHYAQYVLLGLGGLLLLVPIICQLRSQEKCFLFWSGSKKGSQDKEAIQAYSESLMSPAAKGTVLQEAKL
# miR122 inh = inhibitors of miR-122 in Huh7 cells. Huh7 miR-122 Renilla luciferase sensor, 48 h; neutral wells = 0, positive control = 100. activation (reporter increase), % at 12.5 µM. 340,000 tested, 0.3% active;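 active = mean replicate activation score at least 90 and every replicate individually at or above 90; inconclusive = only one of the two criteria met; inactive = neither criterion met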;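 also: higher luciferase means less miR-122 activity so hits act as miR-122 inhibitors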
# SR-BI uptake up = activators of SR-BI mediated HDL lipid uptake; CHO ldlA[mSR-BI] cells, DiI-HDL uptake fluorescence, 3 h; 100 = double the neutral-control signal; activation, % at 12.5 µM; 320,000 tested, 0.096% active; AID 504775;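 active = mean replicate activation of at least 60% and every replicate at or above 60%; inconclusive = mean or all-replicate condition met, but not both; inactive = mean below 60% and not all replicates reaching 60%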;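 also: 0% = median plate neutral-control signal and 100% = twice that signal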
#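 Test system: SR-BI-overexpressing, LDLR-lacking CHO cells; Medium: Ham's F12 with 0.5% BSA, HEPES 25 mM, pH 7.4; Schedule: 3 h, 37 °C; Technique: bottom-read fluorescence, 550/595 nm.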
# ARNT TACC3 PPI = disruptors of human ARNT/TACC3 interaction | AlphaScreen His-ARNT PAS-B/GST-TACC3 binding, luminescence; TACC3 fragment carries E629A point mutation | inhibition, % at 9.99 µM | 390,000 tested, 0.66% active | AID 623870;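 active = mean inhibition of replicates at least 50% and at least half of replicates each reaching 50%; inconclusive = half or more replicates reach 50% but mean below 50%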;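 also: 0% = complete ARNT plus TACC3 wells and 100% = ARNT alone without TACC3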
# CAL PDZ FP-2 = blocks peptide binding to the human CAL PDZ domain. Q9HD26. purified CAL PDZ, TMR-peptide fluorescence polarization, 1 h. inhibition, % at 24.9 µM. 300,000 tested, 0.92% active. AID 602252;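 active = mean inhibition of at least 30% with at least half of replicates also reaching 30%; inconclusive = no clear call, values can overlap the other calls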;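 also: 0% = DMSO neutral control and 100% = excess unlabeled competitor peptide PRC23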
# DiI quencher = counter-screen for SR-BI lipid transfer inhibitors: DiI fluorescence quenchers | AC50, µM (highest dose often 35 µM), without a hit: at the highest dose activity change, negative = quenching | cell-free DiI-HDL fluorescence quenching, 30 min | 470 tested, 20% active | shares compounds with SR-BI HDL uptake;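 active = quenching, a falling signal, with AC50 below a set limit tied to the top valid dose, actives reach about 32 µM in these data; inconclusive = no clear call, values can overlap the other calls; inactive = rising signal, and the rest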
# An asterisk follows results filed as active; ? = inconclusive; · = not tested or not shown; [ ] = remark or other dose.
SMILES,CAL PDZ FP-1,SR-BI HDL uptake,miR122 inh,SR-BI uptake up,ARNT TACC3 PPI,CAL PDZ FP-2,DiI quencher
O=C(Nc1ccc(N2CCOCC2)cc1)c1cccc(S(=O)(=O)N2CCC(Cc3ccccc3)CC2)c1,-1,93*,-10,-93,-3,·,-15%
CCCCCCC(=O)Nc1nc(C)c(-c2csc(Nc3cc(OC)ccc3OC)n2)s1,0,106*,4,-106,6,-3,·
C[C@@H]1CN([C@H](C)CO)C(=O)Cc2cc(NC(=O)NC3CCCCC3)ccc2O[C@H]1CN(C)Cc1ccc(C(F)(F)F)cc1,·,·,-3[16.7 µM],·,-9,·,·
Cc1nnc(SC(C)C(=O)Nc2ncc(Cl)cc2Cl)n1Cc1ccccc1 (stereo not drawn),0,19,-2,-19,-4,-3,·
CC(=O)Nc1cc(NC(C)=O)cc(C(=O)OCC(=O)N(c2ccccc2)C2CCS(=O)(=O)C2)c1 (stereo not drawn),-1,-12,0,12,3,-2,-3%
Cc1ccc(S(=O)(=O)N(C)C[C@H]2Oc3ccc(NS(=O)(=O)c4cccs4)cc3CC(=O)N([C@H](C)CO)C[C@@H]2C)cc1,·,·,7[16.7 µM],·,-6,·,·
CC(C)NC(=O)N(C)C[C@@H]1OCCCC[C@@H](C)Oc2ccc(NS(=O)(=O)c3ccc(F)cc3)cc2C(=O)N([C@@H](C)CO)C[C@@H]1C,·,·,-7[16.7 µM],·,4,·,·
COc1cc(OC)cc(C(=O)N[C@H](C(=O)OCC(=O)c2ccc3c(c2)NC(=O)CO3)C(C)C)c1,·,-16,-4,16,-1,1,6%
C[C@H]1CN([C@@H](C)CO)C(=O)Cc2cc(NS(=O)(=O)c3cn(C)cn3)ccc2O[C@@H]1CN(C)C(=O)Nc1ccccc1,·,·,-11[16.7 µM],·,-4,·,·
N#Cc1cccc(-c2ccc3c(c2)[C@H]2[C@H](CCN2S(=O)(=O)c2ccccc2F)[C@@H](CO)N3)c1,·,·,7[16.7 µM],·,1,·,·
C[C@@H]1CN([C@H](C)CO)C(=O)Cc2cc(NC(=O)Nc3cccc4ccccc34)ccc2O[C@H]1CN(C)C,·,·,-1[16.7 µM],·,-7,·,·
CO[C@@H]1CN(C)C(=O)c2cc(NC(=O)NC3CCCCC3)ccc2OC[C@H](C)NC[C@@H]1C,·,·,1[16.7 µM],·,-4,·,·
Cc1ccc(NC(=O)CN(C)C(=O)c2ccc3[nH]c4c(c3c2)CC(C)CC4)cc1 (stereo not drawn),0,14,8,-14,2,74*,·
COc1ccccc1CNC(=O)C[C@@H]1C[C@@H]2c3cc(N(C)C)ccc3O[C@@H]2[C@H](CO)O1,·,·,-4[16.7 µM],·,13,·,·
CCc1ccc(NC(=O)C2CCCN(S(=O)(=O)c3ccc4[nH]c(=O)ccc4c3)C2)cc1 (stereo not drawn),-2,104*,-3,-104,-7,1,-3%
CCCCOc1ccc(C(=O)NNC(=S)NC(=O)CC)cc1,0,-8,·,8,3,-4,·
Cc1ccc(S(=O)(=O)N[C@@H]2CC[C@@H](CC(=O)NCCCN(C)C)O[C@@H]2CO)cc1,·,·,·,·,-6,·,·
O=C(C[C@@H]1CC[C@@H]2[C@H](COC[C@@H](O)CN2C(=O)Nc2cccc(Cl)c2)O1)NCC1CCCCC1,·,·,-4[16.7 µM],·,-7,·,·
COc1cc(/C=C/C(=O)Nc2cccc(S(=O)(=O)NC3=NCCCCC3)c2)ccc1OCC#N,-1,75*,-4,-75,-5,-3,0%
COc1ccc(S(=O)(=O)Nc2ccc3c(c2)CC(=O)N([C@H](C)CO)C[C@H](C)[C@@H](CN(C)C(=O)Nc2ccccc2)O3)cc1,·,·,-3[16.7 µM],·,-3,·,·
COc1ccc([C@H]2CC(=O)C=C(c3cccc4c3sc3ccccc34)C2)cc1OC,-1,96*,·,-96,0,-2,3%
C=CCn1c(Cc2csc(N)n2)nnc1SCc1ccc(C(=O)OC)cc1,-2,3,-3,-3,28,0,·
